Measured values from ChEMBL document CHEMBL1146211, “Conformationally constrained analogues of diacylglycerol (DAG). 28. DAG-dioxolanones reveal a new additional interaction site in the C1b domain of PKC delta” (J Med Chem, 2007).
pKd, pKi: −log10 of the molar value. Activity calls are given as the source filed them. The calls are words filed in the database; no cut-off is given here.

Key:
[1] = molecular target: Protein kinase C alpha type (Mus musculus, UniProt P20444); assay: Displacement of [3H]PDBu from mouse recombinant PKCalpha expressed in Escherichia coli
Procedure, shortened: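 Recombinant full-length mouse PKCα, partially purified, is tested for competitive displacement of [3H]PDBu with phosphatidylserine (100 µg/mL), 4 mg/mL bovine IgG and 50 mM Tris-HCl pH 7.4. Incubation is 37 °C for 5 min, followed by polyethylene glycol precipitation on ice and scintillation counting of bound and free label. Ki is calculated by the lab's standard method, averaged over three independent experiments.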

[2] = molecular target: T1, Protein kinase C delta type (Mus musculus, UniProt P28867); assay: Binding affinity to mouse wild-type PKCdelta C1a expressed in Escherichia coli
T1 sequence (P28867 whole entry, the tested form may be a part): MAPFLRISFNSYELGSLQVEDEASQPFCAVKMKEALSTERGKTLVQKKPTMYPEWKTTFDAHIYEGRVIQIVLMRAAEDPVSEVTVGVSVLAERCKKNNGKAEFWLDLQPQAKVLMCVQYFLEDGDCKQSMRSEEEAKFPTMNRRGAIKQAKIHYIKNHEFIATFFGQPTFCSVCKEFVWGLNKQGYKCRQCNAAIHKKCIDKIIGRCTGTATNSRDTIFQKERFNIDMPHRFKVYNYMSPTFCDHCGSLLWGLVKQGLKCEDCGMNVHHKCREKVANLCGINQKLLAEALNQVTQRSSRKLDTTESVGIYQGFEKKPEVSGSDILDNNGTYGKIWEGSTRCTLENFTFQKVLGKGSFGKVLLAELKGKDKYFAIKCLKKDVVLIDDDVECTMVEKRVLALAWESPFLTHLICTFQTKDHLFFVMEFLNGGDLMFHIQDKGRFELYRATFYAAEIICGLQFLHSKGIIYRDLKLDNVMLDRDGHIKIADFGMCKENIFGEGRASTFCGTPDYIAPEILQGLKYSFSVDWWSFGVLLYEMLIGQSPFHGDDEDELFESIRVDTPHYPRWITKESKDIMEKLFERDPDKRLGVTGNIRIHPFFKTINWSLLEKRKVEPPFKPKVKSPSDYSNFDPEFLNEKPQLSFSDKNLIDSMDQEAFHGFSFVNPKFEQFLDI
Procedure, shortened: (§1)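 Competitive displacement of [3H]PDBu from GST-tagged C1 domains of PKCδ (expressed in E. coli, IPTG-induced, spin-purified, stored in 30% glycerol at -70 °C). 18 °C for 10 min, PEG precipitation on ice, scintillation counting of pellet and supernatant. Ki from the lab's standard method. Three independent experiments.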

[3] = molecular target: T1, Protein kinase C delta type; assay: Displacement of [3H]PDBu from mouse wild type C1b domain of PKCdelta expressed in Escherichia coli; procedure, shortened: as §1
[4] = molecular target: Protein kinase C delta type (Mus musculus, UniProt P28867, Q257E); assay: Displacement of [3H]PDBu from mouse PKCdelta C1b Q27E mutant expressed in Escherichia coli; procedure, shortened: as §1
Chain of Protein kinase C delta type (Mus musculus, UniProt P28867, Q257E) (P28867 whole entry Q257E): as the sequence (P28867 whole entry, the tested form may be a part) above, with Q257E counted along it

[5] = molecular target: T1, Protein kinase C delta type; assay: Binding affinity to mouse PKC delta C1a Q27E mutant expressed in Escherichia coli; procedure, shortened: as §1
[6] = molecular target: Protein kinase C delta type (Mus musculus) (UniProt P28867); assay: Ratio of Ki for mouse PKCdelta C1b Q27E mutant to Ki for mouse wild type C1b domain of PKCdelta
Chain of Protein kinase C delta type (Mus musculus) (P28867 whole entry, looked up, the tested form may be a part): as the sequence (P28867 whole entry, the tested form may be a part) above

[7] = molecular target: Protein kinase C delta type (Mus musculus) (UniProt P28867); assay: Effect on membrane translocation of PKCdelta-GFP Q257E mutant in CHOK1 cells at 20 uM after 1 hr; assay type: functional, cell-based; conditions: CHO-K1
Procedure, shortened: (§2)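 CHO-K1 cells grown at 37 °C, 5% CO2 in F-12 with 10% FBS and penicillin/streptomycin, transfected with GFP-fused PKCδ (wild type or Q257E); imaged 24 h later. Live confocal time series (488 nm excitation, 522/32 emission) in a perfusion chamber at 37 °C after ligand addition (test compound 20 µM; PMA 1 µM). Plasma- and internal-membrane GFP redistribution assessed visually.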

[8] = molecular target: Protein kinase C delta type (Mus musculus) (UniProt P28867); assay: Effect on membrane translocation of wildype full length PKCdelta-GFP in CHOK1 cells at 20 uM within 5 mins; assay type: functional, cell-based; conditions: CHO-K1; procedure, shortened: as §2

| Structure (SMILES) | pKi [1] | pKi [2] | pKi [3] | pKi [4] | pKi [5] | Ratio Ki [6] | pKd [2] | pKd [5] | Activity [7] | Activity [8] |
| --- | --- | --- | --- | --- | --- | --- | --- | --- | --- | --- |
| CC(C)CC=C1OC(CO)(COC(=O)CC(CC(C)C)CC(C)C)OC1=O (centres undefined) | 8.24 |  |  |  |  |  |  |  |  |  |
| CC(C)CC(C/C=C1/CC(CO)(COC(=O)C(C)(C)C)OC1=O)CC(C)C (centres undefined) | 8.54 | 8.92 | 8.94 | 7.35 | 6.32 | 39 |  |  |  |  |
| CC(C)C/C=C1/CC(CO)(COC(=O)CC(CC(C)C)CC(C)C)OC1=O (centres undefined) | 8.51 |  | 8.67 | 7.13 |  | 35 |  |  |  |  |
| CCCC(=O)O[C@@H]1[C@@H](C)[C@@]2(O)[C@@H](C=C(CO)C[C@]3(O)C(=O)C(C)=C[C@@H]23)[C@@H]2C(C)(C)[C@]12OC(=O)CCC |  |  | 9.48 | 8.21 |  |  | 8.69 | 6.42 |  |  |
| CC(C)CC(C/C=C1/OC(CO)(COC(=O)C(C)(C)C)OC1=O)CC(C)C (centres undefined) |  | 8.37 | 9.09 | 5.60 | 5.80 | 3070 |  |  | inactive | Active |
| CC(C)C/C=C1/OC(CO)(COC(=O)CC(CC(C)C)CC(C)C)OC1=O (centres undefined) |  |  | 9.05 | 5.76 |  | 1910 |  |  |  |  |
| CC(C)CC(=O)OCC1(CO)C/C(=C/CC(CC(C)C)CC(C)C)C(=O)O1 (centres undefined) | 8.46 |  | 9.02 | 7.28 |  | 55 |  |  |  |  |
| CC(C)CC(=O)OCC1(CO)OC(=O)/C(=C\CC(CC(C)C)CC(C)C)O1 (centres undefined) | 7.70 |  | 8.55 | 5.46 |  | 1230 |  |  |  |  |
| CC(C)CC(CC=C1OC(CO)(COC(=O)C(C)(C)C)OC1=O)CC(C)C (centres undefined) | 8.19 |  |  |  |  |  |  |  |  |  |
